Calls of active or inactive are those of the source. The rule behind the calls is not given here.
Key:
Mus musculus [1] = experiment: (§1) Antiulcerogenic activity in indomethacin-induced gastric ulceration Balb/c mouse model assessed as decrease in visible gastric hemorrhagic lesions in fundic stomach administered orally 30 mins prior to indomethacin challenge measured after 4 hrs; type: functional, organism-based
Mus musculus [2] = experiment: as §1, with “stomach by measuring ulcer index at 15 mg/kg, po” for “stomach”, “administered” for “administered orally”, “hrs (reference value: 35 +/- 7.5)” for “hrs”; type: functional
Mus musculus [3] = experiment: Antiulcerogenic activity in indomethacin-induced gastric ulceration Balb/c mouse model assessed as restoration of intact epithelial layer in stomach at 15 to 25 mg/kg, po administered 30 mins prior to indomethacin challenge measured after 4 hrs by H and E staining based microscopic method; type: functional, organism-based
Method in brief: (§2)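 Same indomethacin model (80 mg/kg b.w. oral, test agent 15 or 25 mg/kg b.w. oral 30 min prior, sacrifice at 4 h). Stomach pieces fixed in 4% paraformaldehyde, paraffin-embedded, ~5 μm sections H&E stained. Damage index scored blind as percentage of the gastric corpus circumference showing hemorrhage or epithelial disruption; submucosal infiltrating cells and epithelial continuity inspected microscopically.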

Mus musculus [4] = experiment: Antiulcerogenic activity in indomethacin-induced gastric ulceration Balb/c mouse model assessed as gastric damage index at 15 mg/kg, po administered 30 mins prior to indomethacin challenge measured after 4 hrs by H and E staining based microscopic method (reference value: 40 +/- 7); type: functional; method in brief: as §2
Mus musculus [5] = experiment: Antiulcerogenic activity in indomethacin-induced gastric ulceration Balb/c mouse model assessed as gastric damage index at 25 mg/kg, po administered 30 mins prior to indomethacin challenge measured after 4 hrs by H and E staining based microscopic method (reference value: 40 +/- 7); type: functional; method in brief: as §2
Mus musculus [6] = experiment: Antiulcerogenic activity in indomethacin-induced gastric ulceration Balb/c mouse model assessed as infilteration of inflammatory cells at submucosal layer at 15 to 25 mg/kg, po administered 30 mins prior to indomethacin challenge measured after 4 hrs by H and E staining based microscopic method; type: functional, organism-based; method in brief: as §2
Mus musculus [7] = experiment: In vivo inhibition of MMP9 in indomethacin-induced gastric ulceration Balb/c mouse model assessed as reduction in indomethacin-induced ProMMP9 activity in gastric tissue administered orally 30 mins prior to indomethacin challenge measured after 4 hrs by gelatin zymographic method; type: functional, organism-based
Method in brief: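 Gastric tissue from the indomethacin model (test agent orally 15 or 25 mg/kg b.w., 30 min before indomethacin, 4 h) minced at 4 °C in PBS with protease inhibitors, spun 12000g 15 min. PBS extract (70 μg protein/lane, Lowry) run on 8% SDS-PAGE with 1 mg/mL gelatin, nonreducing. Gels washed in 2.5% Triton X-100, incubated 18 h at 37 °C in 40 mM Tris-HCl pH 7.4, 0.2 M NaCl, 10 mM CaCl2, Coomassie stained, densitometry.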

Mus musculus [8] = experiment: Toxicity in indomethacin-induced gastric ulceration Balb/c mouse model assessed as alteration in gastric tissue at 15 to 25 mg/kg, po administered 30 mins prior to indomethacin challenge measured after 4 hrs; type: organism-based; settings: in vivo
[9] = molecular target: T1, Matrix metalloproteinase-9 (Homo sapiens, UniProt P14780); experiment: Inhibition of recombinant human full length MMP9 preincubated for 1 hr followed by gelatin addition measured after 18 hrs by SDS-PAGE analysis
T1 sequence (P14780 whole entry): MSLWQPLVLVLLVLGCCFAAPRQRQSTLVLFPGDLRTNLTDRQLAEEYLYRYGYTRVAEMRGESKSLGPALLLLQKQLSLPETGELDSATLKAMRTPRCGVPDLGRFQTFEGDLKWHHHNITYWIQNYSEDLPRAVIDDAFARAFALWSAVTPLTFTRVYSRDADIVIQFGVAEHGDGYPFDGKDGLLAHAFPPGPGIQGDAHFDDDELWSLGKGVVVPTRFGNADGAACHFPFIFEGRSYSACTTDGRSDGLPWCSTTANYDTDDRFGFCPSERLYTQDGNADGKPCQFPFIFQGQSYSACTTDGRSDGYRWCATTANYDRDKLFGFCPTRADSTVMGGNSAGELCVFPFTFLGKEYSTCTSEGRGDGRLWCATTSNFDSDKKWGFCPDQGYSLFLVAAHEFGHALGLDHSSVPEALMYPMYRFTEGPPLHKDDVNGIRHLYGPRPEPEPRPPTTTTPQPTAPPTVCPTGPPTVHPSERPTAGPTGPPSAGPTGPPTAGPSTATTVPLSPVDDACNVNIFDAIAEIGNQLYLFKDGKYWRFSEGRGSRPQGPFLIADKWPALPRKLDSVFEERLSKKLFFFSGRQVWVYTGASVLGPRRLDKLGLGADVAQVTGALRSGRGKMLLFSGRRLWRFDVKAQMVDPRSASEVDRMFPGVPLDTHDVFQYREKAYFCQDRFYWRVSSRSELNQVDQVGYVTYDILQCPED
Method in brief: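 Full-length recombinant human MMP-9 (~5 μg) incubated 1 h at room temperature with 0−500 μM test agent, then run on nonreducing 8% SDS-PAGE with 1 mg/mL gelatin. Gels washed in 2.5% Triton X-100, incubated 18 h at 37 °C in 40 mM Tris-HCl pH 7.4, 200 mM NaCl, 10 mM CaCl2, Coomassie stained; lysis bands quantified by densitometry against untreated enzyme. IC50 taken from activity change versus concentration, saturation set as 100%.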

[10] = molecular target: T1, Matrix metalloproteinase-9; experiment: Binding affinity to human full length MMP9 assessed as decrease in cotton effects of compound up to 500 uM by CD spectral analysis
[11] = molecular target: T1, Matrix metalloproteinase-9; experiment: Binding affinity to human full length MMP9 by CD spectral analysis
Method in brief: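 Near-UV/visible CD spectra (240−700 nm), 1.0 mm quartz cell, under nitrogen at room temperature in aqueous buffer. Ligand held at 100 μM (from 10 mM methanol stock) while MMP-9 varied 0−333 nM. Kd at half-saturation derived from a double-reciprocal plot of Δθ against MMP-9 concentration.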

Mus musculus [12] = experiment: as §1, with “stomach by measuring ulcer index at 25 mg/kg, po” for “stomach”, “administered” for “administered orally”, “hrs (reference value: 35 +/- 7.5)” for “hrs”; type: functional
[13] = molecular target: T1, Matrix metalloproteinase-9; experiment: Residual activity of recombinant human full length MMP9 at 60 uM preincubated for 1 hr followed by gelatin addition measured after 18 hrs by SDS-PAGE analysis relative to control
[14] = molecular target: T1, Matrix metalloproteinase-9; experiment: Residual activity of recombinant human full length MMP9 at 125 uM preincubated for 1 hr followed by gelatin addition measured after 18 hrs by SDS-PAGE analysis relative to control
[15] = molecular target: T1, Matrix metalloproteinase-9; experiment: Residual activity of recombinant human full length MMP9 at 250 uM preincubated for 1 hr followed by gelatin addition measured after 18 hrs by SDS-PAGE analysis relative to control

SMILES: COc1ccc(-c2oc3cc(O)cc(O)c3c(=O)c2O[C@@H]2O[C@H](CO)[C@@H](O)[C@H](O)[C@H]2O)cc1O
- Activity (Mus musculus [1]): Dose-dependent effect
- UI (Mus musculus [2]): 8
- Activity (Mus musculus [3]): Active
- Activity_index (Mus musculus [4]): 10
- Activity_index (Mus musculus [5]): 5
- Activity (Mus musculus [6]): Active
- inhibition (Mus musculus [7]): Dose-dependent effect
- Activity (Mus musculus [8]): Non-Toxic
- IC50 [9]: 50 µM
- inhibition [9]: Dose-dependent effect
- Activity [10]: Active
- Kd [11]: 0.1 µM
- UI (Mus musculus [12]): 5
- residual activity [13]: 60%
- residual activity [14]: 45%
- residual activity [15]: 40%
